Results from PMC2771698 (Journal of medicinal chemistry, 2009).
Several values for one entry are separate records, joined by “and”; a condition that tells them apart may be missing. Equal entries are not always repeated. Where two headings read alike, the source gives them in different places. Each block holds one molecule with its values, some of them ahead of it.

What was measured:
T. cruzi amastigotes = test: T. cruzi; format: cell-based, Trypanosoma cruzi; details: read-out: EC50 T. cruzi
Method in brief: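 β-galactosidase-expressing Tulahuen strain grown as intracellular amastigotes in murine 3T3 fibroblasts, 96-well format, colorimetric read-out. Test compounds HPLC-purified to a single peak, with ≥95% estimated purity by 1H NMR. Each tested in triplicate to derive EC50.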

[1] = cited from earlier work
[2] = Single oral dose pharmacokinetics in BALB/c mice; format: in vivo; details: single dose 50 mg/kg oral gavage; for AUC 0_5hr, Mouse 1, 2, 3 / Tmax, Mouse 1, 2, 3 / Cmax, Mouse 1, 2, 3: Balb/c mice, individual mice, 50 mg/kg; for Cmax, Mouse 1, 2, 3: plasma
T. cruzi = test: PCR detection of T. cruzi parasitemia in blood of treated mice at day 100; format: in vivo; details: for PCR parasite detection after 100 days post infection: days 7–27 post-infection, groups of 6
[3] = test system: T. cruzi trypomastigotes (Tulahuen strain); test: Efficacy in mice infected with T. cruzi; format: in vivo; details: days 7–27 post-infection
Method in brief: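 Female BALB/c mice (7–8 weeks) infected subcutaneously with 1×10^4 Tulahuen trypomastigotes; treatment began day 7 post-infection. Groups of 6 dosed by oral gavage twice daily for 21 days, 100 µL per dose in 20% (w/v) hydroxypropyl β-cyclodextrin; vehicle-only group included. Parasitemia counted in 5 µL tail blood under coverslip, 50 high-power fields, through day 97. Pre-morbid mice euthanized; survivors sacrificed day 100.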

[4] = mice and rats; cited from earlier work
[5] = 50 mg/kg oral gavage twice per day
[6] = 20 mg/kg oral gavage twice per day

Structure (SMILES): c1ccc(Cn2cncc2CNc2cccc(-c3cccnc3)c2)cc1 [Compound 35j]
- EC50 (T. cruzi amastigotes; Table 4, general structure IV): 760 nM

Structure (SMILES): N#Cc1ccc(NCc2cncn2Cc2ccc(-c3ccccc3)cc2N)cc1-c1ccccc1 [Compound 44b]
- EC50 (T. cruzi amastigotes; Table 5, general structure V): 2.6 nM

Structure (SMILES): Cc1ccccc1-c1ccc(Cn2cncc2CNc2ccc(-c3nc4ccccc4s3)c(-c3ccccc3)c2)cc1 [Compound 32f]
- EC50 (T. cruzi amastigotes; Table 3, general structure III): 180 nM

Structure (SMILES): c1ccc(-c2ccc(Cn3cncc3CNc3ccc(-c4cncs4)c(-c4ccccc4)c3)cc2)cc1 [Compound 27a]
- pharmacokinetic profile in mice [1]: good pharmacokinetic profile

Structure (SMILES): Cc1cccc(-c2cc(NCc3cncn3Cc3ccc(-c4ccccc4)cc3)ccc2-c2nc3ccccc3s2)c1C [Compound 32h]
- EC50 (T. cruzi amastigotes; Table 3, general structure III): 101 nM

Structure (SMILES): Fc1ccc(Cn2cncc2CNc2ccc(-c3nc4ccccc4s3)c(-c3ccccc3)c2)c(F)c1 [Compound 32d]
- EC50 (T. cruzi amastigotes; Table 3, general structure III): 630 nM

Structure (SMILES): Nc1cc(-c2ccccc2)ccc1Cn1cncc1CNc1ccc(Cl)c(-c2ccccc2)c1 [Compound 44a, (6-Chloro-biphenyl-3-yl)-[3-(3-amino-biphenyl-4-ylmethyl)-3H-imidazol-4-ylmethyl]-amine]
- AUC 0_5hr, Mouse 1, 2, 3 [2]: 6700 ng·h/mL and 5600 ng·h/mL
- Tmax, Mouse 1, 2, 3 [2]: 1.0 h
- Cmax, Mouse 1, 2, 3 [2]: 1900 ng/mL
- PCR parasite detection after 100 days post infection (T. cruzi; [5]): 6 of 6 mice
- EC50 (T. cruzi amastigotes; Table 5, general structure V): 1.5 nM and 2.1 nM
- suppression of parasitemia in blood (microscopy) [3, 5]: dramatically suppressed

Structure (SMILES): Nc1cc(-c2ccccc2)ccc1Cn1cncc1CNc1ccc(-c2cncs2)c(-c2ccccc2)c1 [Compound 44e]
- EC50 (T. cruzi amastigotes; Table 5, general structure V): 13 nM

Structure (SMILES): Cc1ccccc1-c1cccc(NCc2cncn2Cc2ccccc2)c1 [Compound 35g]
- EC50 (T. cruzi amastigotes; Table 4, general structure IV): 310 nM

Structure (SMILES): c1ccc(-c2ccc(Cn3cncc3CNc3ccc(-c4nc5ccccc5s4)c(-c4ccccc4)c3)cc2)cc1 [Compound 27d]
- pharmacokinetic profile in mice [1]: good pharmacokinetic profile

Structure (SMILES): Cc1cccc(-c2cccc(NCc3cncn3Cc3ccccc3)c2)c1C [Compound 35i]
- EC50 (T. cruzi amastigotes; Table 4, general structure IV): 300 nM

Structure (SMILES): Cc1ccccc1-c1cc(NCc2cncn2Cc2ccc(-c3ccccc3)cc2)ccc1-c1nc2ccccc2s1 [Compound 32g]
- EC50 (T. cruzi amastigotes; Table 3, general structure III): 42 nM

- AUC 0_5hr, Mouse 1, 2, 3 [2]: 32400 ng·h/mL and 29000 ng·h/mL
- Tmax, Mouse 1, 2, 3 [2]: 2.0 h
- Cmax, Mouse 1, 2, 3 [2]: 8600 ng/mL
- drug loss from plasma out to 5 hr ([2]; mice): significant drug loss was not observed
Structure (SMILES): Nc1cc(-c2ccccc2)ccc1Cn1cncc1CNc1ccc(-c2nc3ccccc3s2)c(-c2ccccc2)c1 [Compound 44d]
- PCR parasite detection after 100 days post infection (T. cruzi; [6]): 5 of 6 mice
- PCR parasite detection after 100 days post infection (T. cruzi; [5]): 2 of 6 mice
- mice with parasitemia suppressed below PCR detectability (T. cruzi; 50 mg/kg twice per day, day 100): 4 of 6
- suppression of parasitemia in blood (microscopy) [3, 6]: dramatically suppressed
- suppression of parasitemia in blood (microscopy) [3, 5]: most suppression

Structure (SMILES): CC[C@@H]([C@H](C)O)n1ncn(-c2ccc(N3CCN(c4ccc(OC[C@@H]5CO[C@@](Cn6cncn6)(c6ccc(F)cc6F)C5)cc4)CC3)cc2)c1=O [Posaconazole, posaconazole, reference compound]
- terminal phase half-life [4]: 7 to 9 h
- PCR parasite detection after 100 days post infection (T. cruzi; [6]): 0 of 6 mice
- suppression of parasitemia in blood (microscopy) [3, 6]: most suppression

Structure (SMILES): CCc1ccc(Cn2cncc2CNc2ccc(-c3nc4ccccc4s3)c(-c3ccccc3)c2)cc1 [Compound 32b]
- EC50 (T. cruzi amastigotes; Table 3, general structure III): 190 nM

Structure (SMILES): CC(C)c1ccc(Cn2cncc2CNc2ccc(-c3nc4ccccc4s3)c(-c3ccccc3)c2)cc1 [Compound 32a]
- EC50 (T. cruzi amastigotes; Table 3, general structure III): 860 nM

Structure (SMILES): c1ccc(Cn2cncc2CNc2cccc(-c3ccccc3)c2)cc1 [Compound 35e]
- EC50 (T. cruzi amastigotes; Table 4, general structure IV): 400 nM
